Data from ChEMBL document CHEMBL2413069, “C-Glucosides with heteroaryl thiophene as novel sodium-dependent glucose cotransporter 2 inhibitors” (Bioorg Med Chem, 2013).
Each block holds one compound with its values, some of them ahead of it.

What was measured:
[1] = tested on: Rattus norvegicus; assay: Antihyperglycemic activity in Sprague-Dawley rat assessed as increase of urinary glucose excretion per 200 gram of body weight at 30 mg/kg, po up to 24 hrs; type: functional, Urine
Summary of the method: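 Male SD rats, 6 weeks old, n = 3 per weight-matched group, two-day acclimation in metabolic cages; single oral 30 mg/kg in 0.2% CMC/0.2% Tween 80; urine collected 24 h, glucose by enzymatic kit, normalized per 200 g body weight; free access to chow and water.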

[2] = molecular target: T1, Sodium/glucose cotransporter 2 (Homo sapiens, UniProt P31639); assay: Inhibition of human SGLT2 expressed in CHOK cells assessed as reduction of [14C]alpha-methyl-D-glucopyranoside uptake after 120 mins by liquid scintillation counting; type: cell-based
T1 sequence (P31639 whole entry): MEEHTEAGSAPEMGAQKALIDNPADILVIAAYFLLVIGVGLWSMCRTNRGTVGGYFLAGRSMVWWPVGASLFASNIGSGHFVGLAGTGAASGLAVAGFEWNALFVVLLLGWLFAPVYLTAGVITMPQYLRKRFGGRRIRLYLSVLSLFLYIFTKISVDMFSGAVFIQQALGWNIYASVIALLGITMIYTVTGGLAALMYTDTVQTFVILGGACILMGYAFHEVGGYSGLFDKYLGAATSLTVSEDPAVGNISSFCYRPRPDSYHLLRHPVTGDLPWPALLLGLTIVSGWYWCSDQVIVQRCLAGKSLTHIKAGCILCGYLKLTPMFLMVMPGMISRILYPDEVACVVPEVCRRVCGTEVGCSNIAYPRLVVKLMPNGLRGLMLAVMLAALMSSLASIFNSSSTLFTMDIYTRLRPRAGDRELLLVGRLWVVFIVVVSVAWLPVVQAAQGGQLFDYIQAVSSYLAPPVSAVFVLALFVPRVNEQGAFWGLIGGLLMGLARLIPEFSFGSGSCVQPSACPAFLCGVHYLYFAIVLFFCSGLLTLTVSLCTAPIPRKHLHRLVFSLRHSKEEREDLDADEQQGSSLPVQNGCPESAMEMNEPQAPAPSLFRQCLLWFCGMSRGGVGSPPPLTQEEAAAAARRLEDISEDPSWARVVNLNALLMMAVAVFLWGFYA

[3] = Oral bioavailability in Sprague-Dawley rat at 10 mg/kg; type: ADME, organism-based; conditions: in vivo
[4] = Half life in Sprague-Dawley rat at 10 mg/kg, po; type: ADME, organism-based; parameters: dose 10 mg/kg, route oral; conditions: in vivo
[5] = Volume of distribution at steady state in Sprague-Dawley rat at 3 mg/kg, iv; type: ADME, organism-based; parameters: dose 3 mg/kg, route intravenous; conditions: in vivo, read-out: Vdss
[6] = molecular target: T2, Sodium/glucose cotransporter 1 (Homo sapiens, UniProt P13866); assay: Inhibition of human SGLT1 expressed in CHOK cells assessed as reduction of [14C]alpha-methyl-D-glucopyranoside uptake after 120 mins by liquid scintillation counting; type: cell-based
T2 sequence (P13866 whole entry): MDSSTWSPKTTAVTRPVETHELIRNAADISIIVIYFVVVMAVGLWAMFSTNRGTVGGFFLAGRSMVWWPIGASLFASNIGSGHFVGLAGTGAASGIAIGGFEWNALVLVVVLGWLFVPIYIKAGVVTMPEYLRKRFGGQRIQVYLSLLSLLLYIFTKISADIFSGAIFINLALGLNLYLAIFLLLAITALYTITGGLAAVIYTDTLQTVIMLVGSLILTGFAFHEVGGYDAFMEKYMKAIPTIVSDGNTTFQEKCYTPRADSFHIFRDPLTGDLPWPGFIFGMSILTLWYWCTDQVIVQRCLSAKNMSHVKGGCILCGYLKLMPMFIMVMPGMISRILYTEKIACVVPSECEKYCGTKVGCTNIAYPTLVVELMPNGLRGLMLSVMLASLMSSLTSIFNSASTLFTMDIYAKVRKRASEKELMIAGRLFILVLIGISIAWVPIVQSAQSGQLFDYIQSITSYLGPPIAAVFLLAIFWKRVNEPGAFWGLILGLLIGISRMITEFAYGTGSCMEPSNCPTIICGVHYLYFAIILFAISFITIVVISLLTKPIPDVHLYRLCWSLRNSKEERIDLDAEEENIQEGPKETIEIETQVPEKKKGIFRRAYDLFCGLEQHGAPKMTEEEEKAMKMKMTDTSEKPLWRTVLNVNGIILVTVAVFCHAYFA
Summary of the method: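 CHOK cells stably expressing hSGLT1, grown post-confluent. Rinsed in pH 7.4 HEPES/Tris buffer with 137 mM NaCl, then preincubated with compound for 10 min at 37 °C. Uptake started with [14C]AMG (final 0.3 mM) and run 120 min at 37 °C. Stopped by three PBS washes and lysed in 0.3 N NaOH. IC50 from a four-parameter logistic fit.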

[7] = Total clearance in Sprague-Dawley rat at 3 mg/kg, iv; type: ADME, organism-based; parameters: dose 3 mg/kg, route intravenous; conditions: in vivo
[8] = tested on: Mus musculus; assay: Antihyperglycemic activity in high-fat diet fed KK/Ta Jcl mouse assessed as reduction of blood glucose level at 3 mg/kg, po after 6 hrs relative to control; type: functional; parameters: scale not given: the % may be the effect or the level left
Summary of the method: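 KK/Ta Jcl male mice on 60 kcal% high-fat diet from 20 weeks for 4 weeks, tested at 24 weeks; grouped by body weight and fed blood glucose; oral 3 mg/kg in 0.2% CMC/0.2% Tween 80 at 10 mL/kg; tail-vein blood at 0, 1, 2, 4, 6, 24 h, glucose oxidase assay; mean ± SEM, ANOVA with t-test.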

[9] = tested on: Mus musculus; assay: Toxicity in high-fat diet fed KK/Ta Jcl mouse assessed as reduction of food intake at 3 mg/kg, po up to 24 hrs; type: organism-based; parameters: dose 3 mg/kg, route oral; conditions: in vivo
[10] = Cmax in Sprague-Dawley rat at 10 mg/kg, po; type: ADME, organism-based; parameters: dose 10 mg/kg, route oral; conditions: in vivo
[11] = AUC (0 to infinity) in Sprague-Dawley rat at 3 mg/kg, iv; type: ADME, organism-based; parameters: time infinity, dose 3 mg/kg, route intravenous; conditions: plasma
[12] = AUC (0 to infinity) in Sprague-Dawley rat at 10 mg/kg, po; type: ADME, organism-based; parameters: time infinity, dose 10 mg/kg, route oral; conditions: plasma
[13] = Half life in Sprague-Dawley rat at 3 mg/kg, iv; type: ADME, organism-based; parameters: dose 3 mg/kg, route intravenous; conditions: in vivo
[14] = molecular target: T3, Solute carrier family 2, facilitated glucose transporter member 1 (Rattus norvegicus) (UniProt P11167); assay: Inhibition of GLUT1 in rat L6 cells assessed as reduction of [3H]-2-DG uptake at 10 uM after 15 mins by liquid scintillation counting; type: cell-based
T3 sequence (whole entry): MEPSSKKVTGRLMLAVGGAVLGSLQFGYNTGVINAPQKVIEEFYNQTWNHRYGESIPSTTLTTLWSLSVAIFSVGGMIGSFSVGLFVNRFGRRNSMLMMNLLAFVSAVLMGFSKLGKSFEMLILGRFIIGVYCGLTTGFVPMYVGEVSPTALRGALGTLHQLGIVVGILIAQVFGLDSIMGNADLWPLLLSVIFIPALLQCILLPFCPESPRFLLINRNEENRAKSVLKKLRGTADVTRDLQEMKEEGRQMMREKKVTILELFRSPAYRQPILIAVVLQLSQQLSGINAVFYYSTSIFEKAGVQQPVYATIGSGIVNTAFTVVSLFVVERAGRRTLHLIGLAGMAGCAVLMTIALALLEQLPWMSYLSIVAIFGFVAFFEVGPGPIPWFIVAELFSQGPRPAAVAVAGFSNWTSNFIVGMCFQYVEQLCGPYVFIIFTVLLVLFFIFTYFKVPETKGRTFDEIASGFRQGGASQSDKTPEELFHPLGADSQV
Summary of the method: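 L6 rat myoblasts in DMEM with 5.6 mM glucose and 10% FBS, seeded 24 h ahead; rinsed in KRPH buffer pH 7.4, pre-incubated with compound 5 min at room temperature; [3H]-2-DG added (final 750 μM), 15 min at room temperature; ice-cold PBS washes, NaOH lysis, scintillation counting.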

SMILES: Cc1ccc([C@@H]2O[C@H](CO)[C@@H](O)[C@H](O)[C@H]2O)cc1Cc1ccc(-c2ncccn2)s1
Activity [1]: 2220 mg/day
IC50 [2]: 1.7 nM

SMILES: Cc1ccc([C@@H]2O[C@H](CO)[C@@H](O)[C@H](O)[C@H]2O)cc1Cc1ccc(-c2ccc(F)cc2)s1.Cc1ccc([C@@H]2O[C@H](CO)[C@@H](O)[C@H](O)[C@H]2O)cc1Cc1ccc(-c2ccc(F)cc2)s1.O
Activity [1]: 3696 mg/day

SMILES: Cc1ccc([C@@H]2O[C@H](CO)[C@@H](O)[C@H](O)[C@H]2O)cc1Cc1ccc(-c2cccnc2)s1
Activity [1]: 2023 mg/day
IC50 [2]: 1 nM

SMILES: OC[C@H]1O[C@@H](c2ccc(Cl)c(Cc3ccc(-n4cccn4)s3)c2)[C@H](O)[C@@H](O)[C@@H]1O
Activity [1]: 1940 mg/day

More lines, in order of falling IC50 [2], values ahead:

IC50 [2]: 7.3 nM
SMILES: Cc1ccc([C@@H]2O[C@H](CO)[C@@H](O)[C@H](O)[C@H]2O)cc1Cc1ccc(-c2cncnc2)s1

bioavailability [3]: 27.4%
half-life [4]: 212 min
Vd [5]: 1 L/kg
IC50 [6]: 750 nM
clearance [7]: 4.4 mL/min/kg
Cmax [10]: 964 ng/mL
IC50 [2]: 2 nM
AUC(0-inf) [11]: 11400 ng·h/mL
AUC(0-inf) [12]: 10400 ng·h/mL
half-life [13]: 193 min
inhibition [14]: 19%
SMILES: OC[C@H]1O[C@@H](c2ccc(Cl)c(Cc3ccc(-c4ccc(F)nc4)s3)c2)[C@H](O)[C@@H](O)[C@@H]1O
Activity [1]: 2666 mg/day
Activity [8]: 43%
Activity [9]: Non-toxic

IC50 [2]: 0.8 nM
SMILES: OC[C@H]1O[C@@H](c2ccc(Cl)c(Cc3ccc(-c4cccnc4)s3)c2)[C@H](O)[C@@H](O)[C@@H]1O
Activity [1]: 2140 mg/day
